Active and inactive are the calls of the source. No cut-off for these calls is given here.
The compounds below were run against Voltage-dependent L-type calcium channel subunit alpha-1C (Rattus norvegicus, UniProt P22002) (assay: Inhibition of rat Cav1.2 channel in rat mesenteric artery assessed as relaxation of 70 mM K+ induced contraction). Conditions: rat.
Type: tissue-based
Procedure, shortened: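 Third-order mesenteric artery segments (2 mm) from 6-month-old Wistar Kyoto rats on a wire myograph, isometric tension, Krebs−Henseleit at 37 °C, pH 7.4. Segments equilibrated, stretched to optimal diameter, tested with 120 mM KCl, endothelium checked with 10 μM acetylcholine.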

Chain of Voltage-dependent L-type calcium channel subunit alpha-1C (P22002 whole entry): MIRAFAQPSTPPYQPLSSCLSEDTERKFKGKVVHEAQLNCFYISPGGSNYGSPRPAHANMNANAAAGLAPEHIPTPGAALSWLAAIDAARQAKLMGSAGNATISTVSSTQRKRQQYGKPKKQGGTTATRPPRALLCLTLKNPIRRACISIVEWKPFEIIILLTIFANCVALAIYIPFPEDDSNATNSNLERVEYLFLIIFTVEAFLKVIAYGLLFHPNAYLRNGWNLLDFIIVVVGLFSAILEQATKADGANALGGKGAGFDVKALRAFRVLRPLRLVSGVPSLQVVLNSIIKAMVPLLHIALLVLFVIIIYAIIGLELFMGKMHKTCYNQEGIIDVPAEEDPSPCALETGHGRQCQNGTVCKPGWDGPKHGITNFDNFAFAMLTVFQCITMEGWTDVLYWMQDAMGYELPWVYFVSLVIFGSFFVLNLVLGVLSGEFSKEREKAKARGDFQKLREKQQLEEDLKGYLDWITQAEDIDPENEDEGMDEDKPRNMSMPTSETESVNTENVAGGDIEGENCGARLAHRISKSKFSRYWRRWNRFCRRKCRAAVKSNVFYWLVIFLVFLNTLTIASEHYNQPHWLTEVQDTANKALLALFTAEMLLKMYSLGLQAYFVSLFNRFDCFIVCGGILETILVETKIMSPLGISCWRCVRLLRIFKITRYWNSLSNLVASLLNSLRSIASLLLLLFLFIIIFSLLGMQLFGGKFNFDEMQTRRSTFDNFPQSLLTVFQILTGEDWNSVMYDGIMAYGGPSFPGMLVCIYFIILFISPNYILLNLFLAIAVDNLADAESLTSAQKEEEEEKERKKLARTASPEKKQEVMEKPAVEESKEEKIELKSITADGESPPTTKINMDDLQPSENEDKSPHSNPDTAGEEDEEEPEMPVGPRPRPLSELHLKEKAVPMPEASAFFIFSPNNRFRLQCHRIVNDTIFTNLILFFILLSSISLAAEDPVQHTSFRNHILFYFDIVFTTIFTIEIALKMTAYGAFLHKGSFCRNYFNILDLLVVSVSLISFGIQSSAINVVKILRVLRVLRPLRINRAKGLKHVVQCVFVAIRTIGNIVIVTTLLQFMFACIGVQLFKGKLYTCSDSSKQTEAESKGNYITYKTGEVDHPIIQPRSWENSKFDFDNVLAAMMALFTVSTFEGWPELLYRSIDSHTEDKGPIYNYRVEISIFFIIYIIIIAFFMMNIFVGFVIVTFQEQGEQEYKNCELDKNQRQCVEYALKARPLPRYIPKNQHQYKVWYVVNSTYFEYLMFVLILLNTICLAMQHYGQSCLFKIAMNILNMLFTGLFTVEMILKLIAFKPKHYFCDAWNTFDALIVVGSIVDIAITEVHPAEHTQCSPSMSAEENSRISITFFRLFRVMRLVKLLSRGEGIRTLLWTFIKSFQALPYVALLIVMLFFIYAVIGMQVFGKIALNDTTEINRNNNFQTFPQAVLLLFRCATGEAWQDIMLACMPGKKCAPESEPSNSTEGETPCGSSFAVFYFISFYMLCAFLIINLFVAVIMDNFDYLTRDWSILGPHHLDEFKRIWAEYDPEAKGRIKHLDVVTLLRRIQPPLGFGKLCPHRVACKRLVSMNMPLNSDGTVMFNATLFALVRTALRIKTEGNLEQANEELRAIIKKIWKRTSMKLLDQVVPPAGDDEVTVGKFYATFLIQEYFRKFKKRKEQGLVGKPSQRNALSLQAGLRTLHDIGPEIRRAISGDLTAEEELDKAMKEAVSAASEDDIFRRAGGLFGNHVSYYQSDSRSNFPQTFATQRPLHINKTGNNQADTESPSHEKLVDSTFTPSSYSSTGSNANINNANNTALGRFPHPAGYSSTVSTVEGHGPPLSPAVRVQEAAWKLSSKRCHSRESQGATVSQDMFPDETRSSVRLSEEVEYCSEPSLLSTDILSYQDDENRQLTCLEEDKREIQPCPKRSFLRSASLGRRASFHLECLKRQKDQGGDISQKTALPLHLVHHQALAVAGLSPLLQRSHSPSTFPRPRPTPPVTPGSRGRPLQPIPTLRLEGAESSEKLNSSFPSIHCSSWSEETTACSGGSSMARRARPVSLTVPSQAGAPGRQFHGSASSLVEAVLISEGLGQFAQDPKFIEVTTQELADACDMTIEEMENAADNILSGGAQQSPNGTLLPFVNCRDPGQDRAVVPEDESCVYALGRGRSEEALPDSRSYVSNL

In the case of `C=CCOC(=O)C1=C(C)NC(c2ccc(Cl)cc2)=CC1c1ccccc1` (stereo not given), the “inhibition (INH)” value is reported as “Dose-dependent effect”.
For `CCOC(=O)C1=C(C)NC(c2ccccc2)=CC1c1ccc(OC)cc1` (stereo not given), the “inhibition (INH)” value was “Dose-dependent effect”.
For `CCOC(=O)C1=C(C)NC(c2ccco2)=CC1c1ccc(C)cc1` (stereo not given), the “inhibition (INH)” value was “Dose-dependent effect”.
For `CC(=O)C1=C(C)NC(c2ccccc2)=CC1c1ccccc1` (stereo not given), the “inhibition (INH)” value was “Dose-dependent effect”.
With `COC(=O)C1=C(C)NC(C)=C(C(=O)OC)C1c1ccccc1[N+](=O)[O-]` [NIFEDIPINE] the “inhibition (INH)” value was “Dose-dependent effect”.
In the case of `CC1=C(C(=O)SC(C)(C)C)C(c2ccc(Br)cc2)C=C(c2ccc(C)cc2)N1` (stereo not given), the “inhibition (INH)” value is reported as “Dose-dependent effect”.

What follows are compounds tested on SH-SY5Y (assay: Neuroprotective activity against rotenone-oligomycin A-induced oxidative stress in human SH-SY5Y cells assessed as protection incubated with rot/oligo for 8 hrs followed by treated with compound at 5 uM for 16 hrs by MTT assay relative to control). Conditions: not given.
Type: functional
Procedure, shortened: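 SH-SY5Y cells cultured 24 h, then exposed to rotenone/oligomycin A (30/10 μM) for 8 h at 37 °C. Stressor was removed and cells incubated 16 h with compound in 1% FBS medium. Melatonin 0.3 μM was the positive control, and compounds were used at 5 μM. Viability by MTT; % protection against basal as 100%, normalized to rot/olig toxicity; five to seven cultures in triplicate.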

First: C=CCOC(=O)C1=C(C)NC(c2ccc(Cl)cc2)=CC1c1ccccc1 (stereo not given)
Second: CCOC(=O)C1=C(C)NC(c2ccccc2)=CC1c1ccc(OC)cc1 (stereo not given)
The Activity of the first is higher: 44.1% for the first, 42% for the second.

Compared with `CCOC(=O)C1=C(C)NC(c2ccco2)=CC1c1ccc(C)cc1` (stereo not given), `CC1=C(C(=O)SC(C)(C)C)C(c2ccc(Br)cc2)C=C(c2ccc(C)cc2)N1` (stereo not given) is lower in Activity: 33.2% for the first, 12.3% for the second.

Going from `CC(=O)C1=C(C)NC(c2ccccc2)=CC1c1ccccc1` (stereo not given) to `COC(=O)C1=C(C)NC(C)=C(C(=O)OC)C1c1ccccc1[N+](=O)[O-]` [NIFEDIPINE], the Activity falls from 21.7% to 11.7%.

These compounds were tested against Voltage-dependent L-type calcium channel subunit alpha-1D (Homo sapiens, UniProt Q01668) (assay: Inhibition of human Cav1.3 channel in human SH-SY5Y cells assessed as 70 mM K+ induced calcium elevation compound treated 15 mins before stimulus by Fluo-4/AM assay). Conditions: not given.
Chain of Voltage-dependent L-type calcium channel subunit alpha-1D (Q01668 whole entry): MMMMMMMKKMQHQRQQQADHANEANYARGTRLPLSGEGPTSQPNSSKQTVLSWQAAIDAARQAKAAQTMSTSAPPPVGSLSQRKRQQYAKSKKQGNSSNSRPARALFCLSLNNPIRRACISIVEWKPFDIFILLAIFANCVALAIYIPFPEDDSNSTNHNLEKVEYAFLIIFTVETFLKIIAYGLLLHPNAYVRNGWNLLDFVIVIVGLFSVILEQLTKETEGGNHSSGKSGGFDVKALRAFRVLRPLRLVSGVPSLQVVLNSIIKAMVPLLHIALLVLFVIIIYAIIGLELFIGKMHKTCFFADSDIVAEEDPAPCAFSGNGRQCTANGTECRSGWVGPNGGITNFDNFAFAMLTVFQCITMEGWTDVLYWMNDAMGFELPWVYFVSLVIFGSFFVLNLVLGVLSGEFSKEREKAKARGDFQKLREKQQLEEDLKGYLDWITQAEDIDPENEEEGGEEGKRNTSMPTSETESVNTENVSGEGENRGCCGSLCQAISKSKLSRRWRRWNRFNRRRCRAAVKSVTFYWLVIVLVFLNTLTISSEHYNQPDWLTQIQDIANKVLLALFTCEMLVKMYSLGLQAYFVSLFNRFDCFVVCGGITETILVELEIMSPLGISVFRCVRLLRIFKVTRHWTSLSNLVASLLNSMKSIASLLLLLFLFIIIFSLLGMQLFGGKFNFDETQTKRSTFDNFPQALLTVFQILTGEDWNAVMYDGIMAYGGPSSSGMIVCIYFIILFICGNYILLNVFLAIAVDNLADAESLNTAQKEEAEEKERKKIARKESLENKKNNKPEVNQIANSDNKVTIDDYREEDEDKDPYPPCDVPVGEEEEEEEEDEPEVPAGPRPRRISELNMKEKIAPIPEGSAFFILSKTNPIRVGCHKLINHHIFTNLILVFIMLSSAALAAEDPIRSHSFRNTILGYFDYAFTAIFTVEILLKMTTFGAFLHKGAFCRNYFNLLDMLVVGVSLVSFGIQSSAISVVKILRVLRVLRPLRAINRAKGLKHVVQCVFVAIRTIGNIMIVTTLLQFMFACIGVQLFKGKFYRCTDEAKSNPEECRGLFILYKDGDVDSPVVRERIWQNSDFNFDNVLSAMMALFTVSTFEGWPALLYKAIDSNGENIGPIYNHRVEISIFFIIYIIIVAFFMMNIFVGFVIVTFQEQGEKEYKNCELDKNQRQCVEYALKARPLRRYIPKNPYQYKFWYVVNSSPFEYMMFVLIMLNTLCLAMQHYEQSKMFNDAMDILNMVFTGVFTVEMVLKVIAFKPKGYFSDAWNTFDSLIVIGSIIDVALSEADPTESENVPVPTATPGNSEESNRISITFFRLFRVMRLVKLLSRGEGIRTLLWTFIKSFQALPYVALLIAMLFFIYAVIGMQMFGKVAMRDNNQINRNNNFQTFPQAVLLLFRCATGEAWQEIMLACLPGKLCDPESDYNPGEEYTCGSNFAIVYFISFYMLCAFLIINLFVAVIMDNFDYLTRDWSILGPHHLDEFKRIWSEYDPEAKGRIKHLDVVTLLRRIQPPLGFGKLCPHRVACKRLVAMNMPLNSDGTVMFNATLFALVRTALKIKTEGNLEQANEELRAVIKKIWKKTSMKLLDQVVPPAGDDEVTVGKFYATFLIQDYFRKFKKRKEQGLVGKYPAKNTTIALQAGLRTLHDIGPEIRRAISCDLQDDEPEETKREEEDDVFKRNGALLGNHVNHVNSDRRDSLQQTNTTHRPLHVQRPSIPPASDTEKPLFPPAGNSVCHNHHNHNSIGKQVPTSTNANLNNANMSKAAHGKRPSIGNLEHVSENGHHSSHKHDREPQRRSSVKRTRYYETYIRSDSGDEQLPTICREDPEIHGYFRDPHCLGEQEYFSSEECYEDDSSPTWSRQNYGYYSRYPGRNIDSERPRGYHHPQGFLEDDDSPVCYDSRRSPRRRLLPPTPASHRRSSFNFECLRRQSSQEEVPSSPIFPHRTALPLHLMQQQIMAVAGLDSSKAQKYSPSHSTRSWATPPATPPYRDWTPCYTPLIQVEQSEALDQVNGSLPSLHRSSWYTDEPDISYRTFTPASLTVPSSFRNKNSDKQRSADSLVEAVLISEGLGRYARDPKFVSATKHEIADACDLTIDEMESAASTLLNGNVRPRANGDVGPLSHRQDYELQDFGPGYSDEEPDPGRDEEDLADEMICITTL
Type: cell-based
Procedure, shortened: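 SH-SY5Y cells grown 2 days, loaded with 10 μM Fluo-4/AM for 1 h at 37 °C in serum-free medium, washed with Krebs-HEPES and held 15 min at room temperature. Compound applied 15 min before 70 mM KCl.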

Going from `C=CCOC(=O)C1=C(C)NC(c2ccc(Cl)cc2)=CC1c1ccccc1` (stereo not given) to `CCOC(=O)C1=C(C)NC(c2ccccc2)=CC1c1ccc(OC)cc1` (stereo not given), the IC50 rises from 18.5 µM to 29.8 µM (1.6-fold). The first is the more potent here.

`CCOC(=O)C1=C(C)NC(c2ccco2)=CC1c1ccc(C)cc1` (stereo not given) and `CC1=C(C(=O)SC(C)(C)C)C(c2ccc(Br)cc2)C=C(c2ccc(C)cc2)N1` (stereo not given) are within 1.5-fold of each other in IC50: 55.5 µM for the first, 59.6 µM for the second.

Work on `CC(=O)C1=C(C)NC(c2ccccc2)=CC1c1ccccc1` (stereo not given) yielded an IC50 of 27.1 µM.

What follows are compounds tested on Hippocampus (assay: Neuroprotective activity against oxygen-glucose deprivation induced-oxidative stress in rat hippocampal slices assessed as maximum protection treated at 10 uM during 120 mins of reoxygenation period by MTT assay (Rvb =40%)). Conditions: not given.
Type: functional
Procedure, shortened: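 Transverse hippocampal slices ([…] as printed) from adult male Sprague−Dawley rats (275−325 g). After 30 min stabilization, 15 min OGD at 37 °C in glucose-free Krebs (2-deoxyglucose) under 95% N₂/5% CO₂, then 120 min reoxygenation in oxygenated Krebs with compound (1, 3, 10 μM) present. MTT at 0.5 mg/mL for 30 min at 37 °C; control slices set as 100%; five experiments.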

For `COC(=O)C1=C(C)NC(C)=C(C(=O)OC)C1c1ccccc1[N+](=O)[O-]` [NIFEDIPINE], the Activity was “inactive”.

Each compound was assayed on SH-SY5Y (assay: Neuroprotective activity against rotenone-oligomycin A-induced oxidative stress in human SH-SY5Y cells assessed as survival at 5 uM co-incubated rot/oligo for 24 hrs by MTT assay (Rvb =65.6 +/- 1.3%)). Conditions: read-out: Survival.
Type: functional

Going from `C=CCOC(=O)C1=C(C)NC(c2ccc(Cl)cc2)=CC1c1ccccc1` (stereo not given) to `CCOC(=O)C1=C(C)NC(c2ccccc2)=CC1c1ccc(OC)cc1` (stereo not given), the viability at 5 µM rises from 79.7% to 81.3%.

Going from `CCOC(=O)C1=C(C)NC(c2ccco2)=CC1c1ccc(C)cc1` (stereo not given) to `CC1=C(C(=O)SC(C)(C)C)C(c2ccc(Br)cc2)C=C(c2ccc(C)cc2)N1` (stereo not given), the viability at 5 µM rises from 78% to 85.7%.

Compared with `CC(=O)C1=C(C)NC(c2ccccc2)=CC1c1ccccc1` (stereo not given), `COC(=O)C1=C(C)NC(C)=C(C(=O)OC)C1c1ccccc1[N+](=O)[O-]` [NIFEDIPINE] is lower in viability at 5 µM: 87.3% for the first, 78.4% for the second.

Each compound was assayed on SH-SY5Y (assay: Neuroprotective activity against K+ induced Ca2+ overload in human SH-SY5Y cells assessed as protection at 0.3 uM after 24 hrs by MTT assay relative to control). Conditions: not given.
Type: functional

Compound `COC(=O)C1=C(C)NC(C)=C(C(=O)OC)C1c1ccccc1[N+](=O)[O-]` [NIFEDIPINE] has an Activity of 15.8%.

These compounds were tested on SH-SY5Y (assay: Neuroprotective activity against K+ induced Ca2+ overload in human SH-SY5Y cells assessed as survival at 5 uM after 24 hrs by MTT assay (reference value: 52.1 +/- 3.5%)). Conditions: read-out: Survival.
Type: functional

First: C=CCOC(=O)C1=C(C)NC(c2ccc(Cl)cc2)=CC1c1ccccc1 (stereo not given)
Second: CCOC(=O)C1=C(C)NC(c2ccccc2)=CC1c1ccc(OC)cc1 (stereo not given)
The viability at 5 µM of the first is lower: 68.7% for the first, 69.4% for the second.

Compared with `CCOC(=O)C1=C(C)NC(c2ccco2)=CC1c1ccc(C)cc1` (stereo not given), `CC1=C(C(=O)SC(C)(C)C)C(c2ccc(Br)cc2)C=C(c2ccc(C)cc2)N1` (stereo not given) is lower in viability at 5 µM: 68.5% for the first, 67.2% for the second.

First: CC(=O)C1=C(C)NC(c2ccccc2)=CC1c1ccccc1 (stereo not given)
Second: COC(=O)C1=C(C)NC(C)=C(C(=O)OC)C1c1ccccc1[N+](=O)[O-] [NIFEDIPINE]
The viability at 5 µM of the first is higher: 67.4% for the first, 62.9% for the second.

These compounds were tested on SH-SY5Y (assay: Neuroprotective activity against K+ induced Ca2+ overload in human SH-SY5Y cells assessed as survival at 0.3 uM after 24 hrs by MTT assay (reference value: 52.1 +/- 3.5%)). Conditions: read-out: Survival.
Type: functional

In the case of `COC(=O)C1=C(C)NC(C)=C(C(=O)OC)C1c1ccccc1[N+](=O)[O-]` [NIFEDIPINE], the viability at 0.3 µM is reported as 58.7%.

The compounds below were run on SH-SY5Y (assay: Neuroprotective activity against K+ induced Ca2+ overload in human SH-SY5Y cells assessed as protection at 5 uM after 24 hrs by MTT assay relative to control). Conditions: not given.
Type: functional
Procedure, shortened: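 SH-SY5Y cells, 1 × 10⁵/well, 1% FBS medium, up to 13 passages. Compound diluted from 10⁻² M DMSO stock to 5 μM and co-incubated 24 h with 70 mM K⁺ (hypertonic); DMSO-only controls. MTT at 5 mg/mL for 2 h at 37 °C, read at 540 nm. % protection computed against basal as 100% survival and normalized to K⁺ toxicity; at least five cultures in triplicate.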

Going from `C=CCOC(=O)C1=C(C)NC(c2ccc(Cl)cc2)=CC1c1ccccc1` (stereo not given) to `CCOC(=O)C1=C(C)NC(c2ccccc2)=CC1c1ccc(OC)cc1` (stereo not given), the Activity rises from 29.8% to 34.1%.

Compared with `CCOC(=O)C1=C(C)NC(c2ccco2)=CC1c1ccc(C)cc1` (stereo not given), `CC1=C(C(=O)SC(C)(C)C)C(c2ccc(Br)cc2)C=C(c2ccc(C)cc2)N1` (stereo not given) is higher in Activity: 32% for the first, 34.5% for the second.

Compared with `CC(=O)C1=C(C)NC(c2ccccc2)=CC1c1ccccc1` (stereo not given), `COC(=O)C1=C(C)NC(C)=C(C(=O)OC)C1c1ccccc1[N+](=O)[O-]` [NIFEDIPINE] is lower in Activity: 32.5% for the first, 20% for the second.

The compounds below were run on SH-SY5Y (assay: Neuroprotective activity against rotenone-oligomycin A-induced oxidative stress in human SH-SY5Y cells assessed as protection at 5 uM co-incubated rot/oligo for 24 hrs by MTT assay relative to control). Conditions: not given.
Type: functional
Procedure, shortened: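 SH-SY5Y cells in 1% FBS medium co-incubated 24 h with compound and rotenone/oligomycin A (30/10 μM). Melatonin 0.3 μM was the positive control, and compounds were used at 5 μM. Viability by MTT reduction at 540 nm. % protection computed against basal as 100% and normalized to rot/olig toxicity; five to seven cultures in triplicate.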

First: C=CCOC(=O)C1=C(C)NC(c2ccc(Cl)cc2)=CC1c1ccccc1 (stereo not given)
Second: CCOC(=O)C1=C(C)NC(c2ccccc2)=CC1c1ccc(OC)cc1 (stereo not given)
The Activity of the first is lower: 41.5% for the first, 46.2% for the second.

First: CCOC(=O)C1=C(C)NC(c2ccco2)=CC1c1ccc(C)cc1 (stereo not given)
Second: CC1=C(C(=O)SC(C)(C)C)C(c2ccc(Br)cc2)C=C(c2ccc(C)cc2)N1 (stereo not given)
The Activity of the first is lower: 36.6% for the first, 57.9% for the second.

Going from `CC(=O)C1=C(C)NC(c2ccccc2)=CC1c1ccccc1` (stereo not given) to `COC(=O)C1=C(C)NC(C)=C(C(=O)OC)C1c1ccccc1[N+](=O)[O-]` [NIFEDIPINE], the Activity falls from 61.9% to 29.3%.

These compounds were tested on SH-SY5Y (assay: Neuroprotective activity against rotenone-oligomycin A-induced oxidative stress in human SH-SY5Y cells assessed as survival incubated with rot/oligo for 8 hrs followed by treated with compound at 5 uM for 16 hrs by MTT assay (Rvb =70.6 +/- 1.8%)). Conditions: read-out: Survival.
Type: functional
Procedure, shortened: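 SH-SY5Y cells cultured 24 h, then exposed to rotenone/oligomycin A (30/10 μM) for 8 h at 37 °C. Stressor removed; compound in 1% FBS medium added for 16 h. DMSO-only control. MTT reduction (5 mg/mL, 2 h, 37 °C; OD 540 nm). Survival relative to untreated basal; mean ± SEM of five to seven cultures in triplicate.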

First: C=CCOC(=O)C1=C(C)NC(c2ccc(Cl)cc2)=CC1c1ccccc1 (stereo not given)
Second: CCOC(=O)C1=C(C)NC(c2ccccc2)=CC1c1ccc(OC)cc1 (stereo not given)
The viability at 5 µM of the first is higher: 84.3% for the first, 83.5% for the second.

Going from `CCOC(=O)C1=C(C)NC(c2ccco2)=CC1c1ccc(C)cc1` (stereo not given) to `CC1=C(C(=O)SC(C)(C)C)C(c2ccc(Br)cc2)C=C(c2ccc(C)cc2)N1` (stereo not given), the viability at 5 µM falls from 79.9% to 74.2%.

Compared with `CC(=O)C1=C(C)NC(c2ccccc2)=CC1c1ccccc1` (stereo not given), `COC(=O)C1=C(C)NC(C)=C(C(=O)OC)C1c1ccccc1[N+](=O)[O-]` [NIFEDIPINE] is lower in viability at 5 µM: 76.7% for the first, 73.8% for the second.
